Screening data (PubChem BioAssay)
Biofilm kill mix – mixtures killing C. albicans biofilm. actives 0.02% (n = 120,000). inhibition, % at 7.6 µM. C. albicans biofilm persisters + clotrimazole, fluorescence viability; primary screen in compound mixtures of four per well. AID 1242;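 active = inhibition above 30.3% in the primary screen of four-compound pools, then above 30% when the compound was retested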;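 also: compounds exposed to preformed 24 h biofilms for 48 h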
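Test system: C. albicans biofilms. Buffer or medium: RPMI/MOPS medium, pH 7.0. Timing: 48 h compound exposure at 37 °C. Technique: Alamar Blue fluorescence. Evaluation: percent inhibition of biofilm viability.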
Rad51 HR inh – Rad51 (human) homologous recombination inhibition. inhibition, % at 10 µM. hRad51 DNA strand exchange, fluorescence dequenching. actives 0.085% (n = 200,000). Q06609;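 active = inhibition above 40% at the single screening dose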
Target sequence (Q06609 whole entry, looked up): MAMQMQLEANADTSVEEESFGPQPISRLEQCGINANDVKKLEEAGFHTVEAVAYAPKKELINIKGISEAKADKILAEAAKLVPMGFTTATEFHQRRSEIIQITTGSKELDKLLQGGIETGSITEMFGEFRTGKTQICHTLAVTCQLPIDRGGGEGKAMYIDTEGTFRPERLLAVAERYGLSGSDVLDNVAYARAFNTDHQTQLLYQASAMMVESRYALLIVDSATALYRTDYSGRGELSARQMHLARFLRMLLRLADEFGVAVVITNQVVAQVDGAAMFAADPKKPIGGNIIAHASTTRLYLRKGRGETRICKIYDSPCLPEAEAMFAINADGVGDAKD
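material = hRad51 filaments on single-stranded DNA | timing = filaments 15 min 37 °C, then compound 30 min | signal = FRET fluorescence dequenching, excitation 485 nm, emission 520 nm | benchmarks = control wells and blank wells on each plate | evaluation = percent inhibition relative to plate controls and blanks | compound = 10 µM final, single point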
S1P3 antag-1 – antagonists of human S1P3 receptor | inhibition, % at 4.98 µM | CHO S1P3 NFAT-BLA reporter, FRET fluorescence, antagonist mode | Q99500 | actives 0.27% (n = 170,000);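 active = inhibition above the plate cutoff, the mean inhibition of test wells on that plate plus 3 SD, cut at about 28% in these data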;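 also: cells challenged with S1P at its EC80 of 0.8 µM; blue over green emission ratio from cleaved BLA substrate after 4 h stimulation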
S1P3 antag-2 – human S1P3 receptor antagonism, confirmation | shares compounds with S1P3 antag-1 | CHO S1P3 NFAT-BLA reporter, FRET, antagonist mode | inhibition, % at 4.98 µM | actives 30% (n = 240) | AID 1429;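 active = inhibition above the hit threshold that was computed for the earlier primary screen, cut at about 30% in these data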
Hits are given with their value; n = inactive; x = not tested or not shown. The list is not random: actives were taken first. Their share in the collection is about 0.31%.

SMILES	Biofilm kill mix	Rad51 HR inh	S1P3 antag-1	S1P3 antag-2
Cc1[nH]c2ccccc2c1C(=O)C(=O)NCc1ccco1	n	n	n	x
CCOC(=O)N1CCC(N(CCN(C)C)C(=S)Nc2cc(Cl)cc(Cl)c2)CC1	n	n	29	n
Cc1ccc(Oc2ccc(C=O)cn2)cc1	n	n	34	n
N/C(=N/O)c1ccccc1N1CCC(Cc2ccccc2)CC1	n	n	n	x
COC(=O)c1scc2c(=O)cc(C(F)(F)F)[nH]c12	n	n	32	n
CCOC(=O)/C(=N\Nc1ccccc1Cl)N1CC(C)OC(C)C1 (stereo unspecified)	n	n	n	x
Cc1cc(NC(=O)c2c(Br)c(C)nn2C)no1	n	x	n	x
O=C1CSC(c2ccccc2[N+](=O)[O-])N1CCc1ccccc1 (stereo unspecified)	n	n	n	x
Cc1ccccc1NC(=O)C(c1ccccc1)C1CCCC1 (stereo unspecified)	n	n	n	x
Cc1ccc(Nc2nc(-c3cccnc3)nc3ccccc23)cc1	n	x	35	n
Cc1ccccc1Nc1nc(-c2cccnc2)nc2ccccc12	n	x	n	x
O=C(NCc1nnc(SCC(=O)N2CCCc3ccccc32)o1)c1c(F)cccc1Cl	n	n	n	x
COc1cc(C2C(C#N)=C(N)Oc3cc4c(cc32)OCO4)cc(OC)c1OC (stereo unspecified)	n	x	n	x
CCOC(=O)C1CCCN(S(=O)(=O)c2ccc(C)cc2)C1 (stereo unspecified)	x	n	n	x
Cc1ccccc1NC(=O)N1C2CCCC1CC(NC(=O)C1CC1)C2 (stereo unspecified)	x	n	n	x
COc1ccc(C2/C(=C(\O)c3ccc4c(c3)OCCO4)C(=O)C(=O)N2CCCN(C)C)cc1 (stereo unspecified)	x	n	x	x
Cc1cccc(C(=O)NNC2=CC(=O)CC(C)(C)C2)c1O	n	x	n	x
O=C(O)Cn1cnc2scc(-c3cccs3)c2c1=O	x	x	n	x
Cc1ccccc1OCC(=O)N1N=C(c2cccnc2)CC1(O)C(F)(F)F (stereo unspecified)	n	x	n	x
O=C(Nc1ccncc1)C1CCC(CNS(=O)(=O)c2cccc3nsnc23)CC1 (stereo unspecified)	n	n	n	x
Cc1ccc(S(=O)(=O)/N=C(/Nc2ccc3[nH]c(=O)[nH]c3c2)c2ccc(F)cc2)cc1	n	n	n	x
c1ccc(CCNc2ncnc3ccccc23)cc1	n	n	44	33
COC(=O)C1C/C(=N\NS(=O)(=O)c2ccc(C)cc2)c2ccsc2C1 (stereo unspecified)	n	x	n	x
C/C(=N\NC(=O)NC1CCCCC1)c1ccco1	n	n	n	x
O=C1S/C(=C/c2ccccc2)C(=O)N1CC(O)Cn1c2ccccc2c2ccccc21 (stereo unspecified)	n	n	40	n
SMILES	Biofilm kill mix	Rad51 HR inh	S1P3 antag-1	S1P3 antag-2
O=C(CNc1n[nH]c(=O)[nH]c1=O)N/N=C/c1cccnc1	n	n	39	n
CC(C)CC(=O)Nc1ccc2oc(-c3cccnc3)nc2c1	x	n	n	x
Cc1c(NC(=O)COC(=O)c2ccc(F)c(S(=O)(=O)N3CCOCC3)c2)c(=O)n(-c2ccccc2)n1C	n	n	n	x
CCc1ccc(NC(=O)C(CC)c2ccccc2)cc1 (stereo unspecified)	n	x	29	n
O=c1cc(C(F)(F)F)[nH]c2ccc(C(F)(F)F)cc12	n	n	n	x
CC(C)CC(NC(=O)c1ccccc1)C(=O)OCC(=O)Nc1ccc(S(N)(=O)=O)cc1 (stereo unspecified)	n	n	n	x
O=C(Nc1ccc2ccccc2c1)C(c1ccccc1)C1CCCC1 (stereo unspecified)	n	n	55	66
CCOC(=O)C1=c2s/c(=C\c3ccncc3)c(=O)n2C(N)=C(C(=O)OC)C1c1ccncc1 (stereo unspecified)	n	n	n	x
Cc1ccc(NC(=O)N2CCCCC2)cc1[N+](=O)[O-]	n	n	n	x
CCCCC(=O)Nc1cccc2c1C(=O)N(c1ccccc1)C2=O	x	n	n	x
FC(F)(F)c1cccc(NC(=S)NNC(=S)Nc2cccc(C(F)(F)F)c2)c1	n	n	n	x
CCOC(=O)C1CCCN(S(=O)(=O)c2ccc(S(=O)(=O)N(CC)CC)cc2)C1 (stereo unspecified)	n	n	48	n
CC(=O)Nc1nc(SCC(=O)Nc2nnc(C)s2)[nH]c(=O)c1NC(=O)c1cccs1	n	x	n	x
CC(=O)c1c(C)[nH]c(C(=O)Nc2nc(-c3ccccc3)c(C)s2)c1C	n	n	n	x
CC(=O)NC(Cc1ccc(F)cc1)C(=O)NC1CCN(c2ncccc2[N+](=O)[O-])CC1 (stereo unspecified)	n	n	n	x
O=C(C1=NN(c2ccccc2)C2C(=O)N(c3ccc(Cl)cc3)C(=O)C12)c1ccccc1 (stereo unspecified)	n	n	n	x
CC(=O)c1c(C)[nH]c(C(=O)NC(C)c2ccccc2)c1C (stereo unspecified)	n	n	38	n
O=C(Nc1ccc(Br)cc1)C(c1ccccc1)c1ccccc1	n	n	57	69
CC(Cc1ccccn1)NC(=O)CCc1nnc(C2CCCCC2)o1 (stereo unspecified)	n	x	n	x
CCn1c(=O)c2cc(C(=O)N3CCOCC3)sc2c2ccccc21	x	n	n	x
COc1ccc(NS(=O)(=O)c2cccc(NC(=O)c3ccc(Cl)nc3)c2)cc1	n	n	33	n
COc1ccc(CC(=O)Nc2cccc(-c3nnc(-c4ccc(C)cc4)o3)c2)cc1OC	x	n	n	x
FC(F)(F)c1cccc(NC(=S)NC(c2ccccc2)c2ccccc2)c1	n	n	45	49
CCOCC(=O)N1CCN(c2ccccc2OC)CC1	n	n	n	x
CCOc1ccccc1NC(=O)C1=C(C)NC(=S)NC1c1cccs1 (stereo unspecified)	n	x	n	x
SMILES	Biofilm kill mix	Rad51 HR inh	S1P3 antag-1	S1P3 antag-2
CC(C(=O)Nc1ccccc1Br)c1ccc([N+](=O)[O-])cc1 (stereo unspecified)	n	n	n	x
CCOC(=O)C1=C(C)NC(C)=C(C(=O)OCC)C1C(=O)OCC(=O)N(C)C	n	n	n	x
CCN1CC(c2ccccc2)C(c2ccc(Cl)cc2)=N1 (stereo unspecified)	n	n	n	x
COC(=O)c1ccccc1NC(=O)CSc1nc(C)cc(C)n1	n	x	n	x
N#Cc1c(NC(=O)/C=C/c2ccco2)sc2c1CCCC2	n	n	29	29
C=CCn1c(O)c(C=Nc2ccc(CN3CCCCC3)cc2)c(=O)[nH]c1=S	n	n	42	n
Cc1cc(C)nc(SCC(=O)Nc2ccnc3ccccc23)n1	n	n	30	n
CCOC(=O)/C(=C\c1ccc(OC(F)F)cc1)C1=Nn2c(nnc2-c2ccc(Cl)cc2)SC1	n	n	n	x
O=[N+]([O-])c1ccc(Cl)c(/C=N/n2c(-c3ccncc3)n[nH]c2=S)c1	n	n	n	x
C=CCc1cc(Cl)ccc1OCCN1CC(C)OC(C)C1 (stereo unspecified)	n	n	n	x
CCOC(=O)c1c(N)sc2c1CCC(C)C2 (stereo unspecified)	x	n	n	x
C1=C(CCNc2ncnc3c2[nH]c2ccccc23)CCCC1	n	n	41	n
C/C(=N\Nc1ccc([N+](=O)[O-])cc1)c1ccc(O)cc1	n	n	34	n
NC(=O)c1sc2nc(-c3ccccc3)c3c(c2c1N)CCCC3	n	n	n	x
Cc1ccc(NC(=O)C(c2ccccc2)C2CCCC2)cc1 (stereo unspecified)	n	n	60	70
CCCCNc1ccc2c3c(cccc13)C(=O)N(CCCC)C2=O	n	n	47	59
